Laboratory results: ChEMBL document CHEMBL3297735, “Optimization of troglitazone derivatives as potent anti-proliferative agents: towards more active and less toxic compounds” (Eur J Med Chem, 2014)

Legend:
[1] = Toxicity in BALBc/AnNHsd mouse assessed as mortality at 34 mg/kg, iv relative to control; type: organism-based; set-up: dose 34 mg/kg, route intravenous; settings: in vivo
[2] = system: HCT-116; test: Cytotoxicity against human HCT116 cells assessed as cell viability at 10 uM after 72 hrs by MTS assay in presence of 10% fetal calf serum relative to control; type: functional; settings: HCT-116, 72 h, read-out: Activity
[3] = system: MCF7; test: Cytotoxicity against human MCF7 cells assessed as cell viability at 10 uM after 72 hrs by MTS assay in presence of 10% fetal calf serum relative to control; type: functional; settings: MCF7, 72 h, read-out: Activity
In short: (§1)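 Cells were grown in RPMI with L-glutamine, 10% FCS, penicillin/streptomycin and fungizone at 37 °C under 5% CO2. Wells were seeded with 1900 cells for MCF-7 or 1300 cells for MDA-MB-231. After 24 h, compound was added from a 10 mM DMSO stock (final DMSO 1%) for 72 h, with DMSO-only controls. Viable cells were read by MTS at 490 nm and expressed as % of untreated. Mean ± SEM, N = 3.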

[4] = system: MDA-MB-231; test: Cytotoxicity against human MDA-MB-231 cells assessed as cell viability at 10 uM after 72 hrs by MTS assay in presence of 10% fetal calf serum relative to control; type: functional; settings: MDA-MB-231, 72 h, read-out: Activity; in short: as §1
[5] = Cytotoxicity against human MDA435 cells assessed as cell viability at 10 uM after 72 hrs by MTS assay in presence of 10% fetal calf serum relative to control; type: functional; settings: MDA-MB-435, 72 h, read-out: Activity
[6] = Cytotoxicity against human MiaPaCa cells assessed as cell viability at 10 uM after 72 hrs by MTS assay in presence of 10% fetal calf serum relative to control; type: functional; settings: MIA PaCa-2, 72 h, read-out: Activity
[7] = system: HepG2; test: Cytotoxicity against human HepG2 cells assessed as cell viability at 10 uM after 72 hrs by MTS assay in presence of 10% fetal calf serum relative to control; type: functional; settings: HepG2, 72 h, read-out: Activity
[8] = system: PC-3; test: Cytotoxicity against human PC3 cells assessed as cell viability at 10 uM after 72 hrs by MTS assay in presence of 10% fetal calf serum relative to control; type: functional; settings: PC-3, 72 h, read-out: Activity
[9] = system: LNCaP; test: Cytotoxicity against human LNCAP cells assessed as cell viability at 10 uM after 72 hrs by MTS assay in presence of 10% fetal calf serum relative to control; type: functional; settings: read-out: Activity
[10] = Cytotoxicity against human hepatocytes assessed as cell viability at 100 uM after 90 mins by MTT assay relative to control; type: cell-based, Hepatocyte; settings: read-out: Activity
In short: (§2)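 Cryopreserved human hepatocytes were plated at 0.1 × 10⁶ cells/well and exposed to compound for 90 min. MTT was then added for 30 min at 37 °C, plates were centrifuged, and formazan was dissolved in DMSO. Absorbance was read at 595 nm. Surviving cells are expressed as % of non-treated cells ± SEM.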

[11] = Cytotoxicity against human hepatocytes assessed as cell viability at 200 uM after 90 mins by MTT assay relative to control; type: cell-based, Hepatocyte; settings: read-out: Activity; in short: as §2
[12] = Acute toxicity in iv dosed BALBc/AnNHsd mouse; type: organism-based; settings: in vivo
In short: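 Acute toxicity run in female BALBc/AnNHsd mice given the compounds by intravenous injection. The read-out was the maximum tolerated dose (MTD). Compounds were dissolved in a mixture of solvents, and the top dose was capped by solubility in that mixture.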

[13] = system: Mus musculus; test: Toxicity in BALBc/AnNHsd mouse assessed as mortality at 65.5 mg/kg, iv; type: organism-based; set-up: dose 65.5 mg/kg, route intravenous; settings: in vivo
[14] = system: Mus musculus; test: Toxicity in BALBc/AnNHsd mouse assessed as behavioral changes at 65.5 mg/kg, iv; type: organism-based; set-up: dose 65.5 mg/kg, route intravenous; settings: in vivo
[15] = system: Mus musculus; test: Toxicity in BALBc/AnNHsd mouse assessed as change in body weight at 65.5 mg/kg, iv measured on day 1 (reference value: 17.67 +/- 0.33 g); type: organism-based; set-up: dose 65.5 mg/kg, route intravenous; settings: in vivo
In short: (§3)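 Acute toxicity was assessed in female BALBc/AnNHsd mice after intravenous injection of compound in a solvent mixture, to estimate the maximum tolerated dose.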

[16] = system: Mus musculus; test: Toxicity in BALBc/AnNHsd mouse assessed as change in body weight at 65.5 mg/kg, iv measured on day 2 (reference value: 19 +/- 1 g); type: organism-based; set-up: dose 65.5 mg/kg, route intravenous; settings: in vivo; in short: as §3
[17] = system: Mus musculus; test: Toxicity in BALBc/AnNHsd mouse assessed as change in body weight at 65.5 mg/kg, iv measured on day 15 (reference value: 18.33 +/- 0.33 g); type: organism-based; set-up: dose 65.5 mg/kg, route intravenous; settings: in vivo; in short: as §3
[18] = system: Mus musculus; test: Toxicity in BALBc/AnNHsd mouse assessed as change in organ morphology at 65.5 mg/kg, iv; type: organism-based; set-up: dose 65.5 mg/kg, route intravenous; settings: in vivo
[19] = system: MCF7; test: Cytotoxicity against human MCF7 cells after 24 hrs by CellTiterGlo assay in presence of 1% fetal calf serum; type: functional, cell-based; settings: MCF7, 24 h
In short: (§4)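 MCF-7 was maintained in phenol red DMEM and MDA-MB-231 in L-15. Cells were seeded in 6-well plates at 8.10⁴ cells/well in medium with 10% FCS and 2 mM L-glutamine. Medium was then switched to 1% FCS with 2 mM L-glutamine for treatment, with 0.1% DMSO controls. Cells were washed, trypsinized and counted with CellTiter-Glo luminescence. Each treatment was run in triplicate, and IC50 was taken as the concentration halving viable cells.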

[20] = system: MDA-MB-231; test: Cytotoxicity against human MDA-MB-231 cells after 24 hrs by CellTiterGlo assay in presence of 1% fetal calf serum; type: functional, cell-based; settings: MDA-MB-231, 24 h; in short: as §4
[21] = system: Mus musculus; test: Toxicity in BALBc/AnNHsd mouse assessed as mortality at 64.6 mg/kg, iv; type: organism-based; set-up: dose 64.6 mg/kg, route intravenous; settings: in vivo
[22] = system: Mus musculus; test: Toxicity in BALBc/AnNHsd mouse assessed as behavioral changes at 34 mg/kg, iv; type: organism-based; set-up: dose 34 mg/kg, route intravenous; settings: in vivo; in short: as §3
[23] = system: Mus musculus; test: Toxicity in BALBc/AnNHsd mouse assessed as change in body weight at 34 mg/kg, iv measured between day 1 and day 15 (reference value: 18 +/- 1 g); type: organism-based; set-up: dose 34 mg/kg, route intravenous; settings: in vivo; in short: as §3
[24] = system: Mus musculus; test: Toxicity in BALBc/AnNHsd mouse assessed as change in organ morphology at 34 mg/kg, iv; type: organism-based; set-up: dose 34 mg/kg, route intravenous; settings: in vivo; in short: as §3

SMILES | viability at 10 µM [2] | viability at 10 µM [3] | viability at 10 µM [4] | viability at 10 µM [5] | viability at 10 µM [6] | viability at 10 µM [7] | viability at 10 µM [8] | viability at 10 µM [9] | viability at 1.5 h, 100 µM [10] | viability at 1.5 h, 200 µM [11] | MTD [12] | IC50 [19] | IC50 [20] | further results
Cc1c(C)c2c(c(C)c1O)CCC(C)(COc1ccc(/C=C3\SC(=O)NC3=O)cc1)O2 (stereo not drawn) | 88% | 84% | 69.3% | 73.1% | 95% | 82.3% | 83.1% | 85.4% | 62.8% | 43.1% | 34 mg/kg |  |  | mortality [1]: > 50%
Cc1c(C)c2c(c(C)c1CCCCCCN)CCC(C)(COc1ccc(/C=C3\SC(=O)N(C)C3=O)cc1)O2.O=C(O)C(F)(F)F (racemic) | 0% | 0% | 0% | 0% | 0% | 0% | 7.7% | 11.6% | 82.6% | 82.7% | 65.5 mg/kg | 6.1 µM | 6.7 µM | Activity [13]: Non-toxic; Activity [14]: Non-toxic; Activity [15]: 17.67 g; Activity [16]: 19 g; Activity [17]: 18.5 g; Activity [18]: Non-toxic
Cc1c(C)c2c(c(C)c1CCCCCCN)CCC(C)(COc1ccc(/C=C3\SC(=O)NC3=O)cc1)O2.O=C(O)C(F)(F)F (racemic) | 6.9% | 2.7% | 7.6% | 35.2% | 5.9% | 12.9% | 60.1% | 46.8% | 83.2% | 79.9% | 34 mg/kg | 3.6 µM | 1.5 µM | Activity [21]: Toxic; Activity [22]: Non-toxic; Activity [23]: 21.5 g; Activity [24]: Non-toxic
